# Screens as filed in PubChem BioAssay.
# AF4-AF9 inh – inhibitors of human MLL-AF4/AF9 interaction. P42568. AlphaScreen, biotin-AF4 peptide binding to FLAG-AF9. inhibition, % at 10 µM. 0.47% of 350,000 active. AID 651704;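 active = every replicate reaching a set inhibition limit, whatever the replicate mean, cut at about 25% in these data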
# RAD52 anneal inh – RAD52 (human) annealing inhibition; P43351; recombinant RAD52 DNA annealing, FRET fluorescence; inhibition, % at 18.7 µM; 0.46% of 360,000 active; AID 651710;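 active = every replicate showing at least 50% inhibition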
# INS-1E GSIS act – GLuc luminescence reporter in INS-1E cells, primary screen for activators of glucose-dependent secretion of insulin; INS-1E GLuc reporter insulin secretion, 2-3 h; activation, % at 16.6 µM; 0.61% of 370,000 active; AID 743287;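 active = lowest replicate activation of at least 40%, so every replicate reaches that level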
# ERAP1 HTS inh – inhibitors of human ERAP1 aminopeptidase; AID 652197; 0.15% of 340,000 active; inhibition, % at 10.7 µM; recombinant ERAP1, Leu-AMC fluorescence, 60 min;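 active = mean replicate inhibition of at least 30%, or all replicates individually reaching that 30% level; inactive = mean below 30% and not every replicate reaching it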
# S100A4 MyoIIA – S100A4-myosin IIA interaction inhibition | P26447 | S100A4/TAMRA-MyoIIA peptide fluorescence polarization | inhibition, % at 10.7 µM | 0.14% of 360,000 active | AID 652163;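 active = mean inhibition of at least 70% across replicates, with every replicate also reaching that level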
#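 System – human S100A4 monomer protein, biochemical binding assay · Buffer or medium – Calcium-containing HEPES buffer, pH 7.2 · Timing – 5 min between mix addition and reading · Also added – TAMRA-labelled myosin IIA heavy-chain peptide probe, 5 nM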
# Hits are given with their value; . = inactive; / = not tested or not shown; + = active, no number; ! = a repeat was not active. Shown are actives, neighbours in structure and some others; about 1.5% of the full set was active somewhere.
SMILES,AF4-AF9 inh,RAD52 anneal inh,INS-1E GSIS act,ERAP1 HTS inh,S100A4 MyoIIA
CC(C)(C)c1ccc(C2CC2C(=O)N/N=C\c2ccc[nH]2)cc1 (stereo not given),.,.,59.2,.,.
Cc1ccc(C2NC(=O)c3[nH]nc(-c4ccccc4)c32)cc1 (stereo not given),/,.,.,.,.
Cc1c(C)n(C)c2ccc(C(=O)NCCN3CCOCC3)cc12,.,.,.,.,.
CO[C@H]1CN(C)C(=O)c2ccc(NC(=O)C3CCCCC3)cc2OC[C@@H](C)N(Cc2nccs2)C[C@@H]1C,.,.,.,.,130.1
COc1ccc2c3c([nH]c2c1)[C@H](CO)N(C(C)=O)CC31CN(Cc2ccccc2Cl)C1,26,.,.,.,.
N#CC12COC3(CCCCC3C1(C#N)C#N)OC2=N (stereo not given),.,.,.,.,79
CCc1onc(C)c1C(=O)Nc1ccc(N2CCOCC2)cc1,.,.,41,.,.
CNC[C@@H]1Oc2c(NC(=O)NC(C)C)cccc2C(=O)N(C)C[C@H]1C,/,/,.,/,/
O=C(NCCCN1CCCC1)c1ccc2c(c1)N(Cc1ccccc1)CCS2,.,.,.,.,.
COc1ccccc1N(C(=O)CCl)c1cn(C(C)=O)c2ccccc12,.,.,/,/,.
CC(C)C(=O)Nc1ccc2c(c1)C(=O)N(C)[C@H]1CC[C@H](CC(=O)Nc3cccc(F)c3)O[C@@H]1CO2,/,.,.,.,78
C[C@H](CO)N1C[C@H](C)[C@@H](CN(C)C(=O)C2CC2)Oc2ncc(C#CC3(O)CCCC3)cc2C1=O,/,/,.,/,/
CN1CCCCN2[C@H](CO)[C@H](c3ccc(-c4ccccc4)cc3)[C@H]2C1,.,.,.,.,.
O=C(NC1Cc2ccccc2C1)[C@H]1[C@H](CO)[C@H]2Cn3c(cccc3=O)[C@@H]1N2C(=O)CC1CC1,.,.,.,.,.
COc1ccc(NC(=O)N2CCCCN3[C@H](CO)[C@H](c4ccc(C5=CCCC5)cc4)[C@H]3C2)cc1,.,.,/,.,.
CNc1nc(NCc2ccc(C)cc2C)c2sccc2n1,.,.,.,.,.
CC1(C)Cc2c(c(-c3ccco3)nc3sc4c(NCCN5CCOCC5)ncnc4c23)CO1,.,.,.,.,.
CN(C)CC#Cc1ccc([C@@H]2[C@@H](CO)N3CCCCN(C(=O)CN(C)C)C[C@@H]23)cc1,.,71.4,.,.,.
CC(NC(=O)COC(=O)c1ccccc1Nc1ccccc1)c1ccccc1 (stereo not given),/,/,84.7,/,/
C[C@@H]1CN([C@H](C)CO)C(=O)c2cc(C#Cc3ccccc3)cnc2O[C@@H]1CN(C)C(=O)CCN1CCCCC1,.,.,.,.,.
C/C=C/c1ccc2c(c1)O[C@H](CN(C)CC1CC1)[C@H](C)CN([C@H](C)CO)S2(=O)=O,/,/,.,/,/
CCOc1cc(/C=N/NC(=O)CSc2cccc3cccnc23)ccc1O,.,.,66,.,.
OC[C@@H]1Nc2ccc(C3=CCCCC3)cc2[C@@H]2[C@H]1CCN2Cc1nccs1,25.2,.,.,.,.
CC(=O)Nc1ccc(NC(=O)C(C)OC(=O)/C=C/c2cn(-c3ccccc3)nc2-c2cccnc2)cc1 (stereo not given),/,/,392.1,/,/
C[C@H]1CC=CC[C@H](c2ccc3c(c2)OCO3)NC(=O)[C@H](C)N(C)C(=O)c2ccccc2O1 (mixture of isomers),/,/,.,/,/
SMILES,AF4-AF9 inh,RAD52 anneal inh,INS-1E GSIS act,ERAP1 HTS inh,S100A4 MyoIIA
COc1ccc(CCN(C)C(=O)CCNS(=O)(=O)c2ccccc2C(F)(F)F)cc1OC,.,.,41.0,.,.
COc1ccc(NC(=O)Nc2ccc3c(c2)C(=O)N([C@H](C)CO)C[C@H](C)[C@@H](CN(C)S(=O)(=O)c2c(C)noc2C)O3)cc1,/,/,.,/,/
C[C@H]1CN(C)C(=O)Cc2cc(NS(C)(=O)=O)ccc2O[C@H]1CN(C)C,/,/,.,/,/
Cc1cc(=O)[nH]c(SCc2cn3ccccc3n2)n1,.,.,73,.,.
CO[C@H]1CN(C)C(=O)c2ccc(NC(=O)c3ccc4c(c3)OCO4)cc2OC[C@@H](C)N(CC2CC2)C[C@H]1C,.,.,.,.,.
CC(=O)CSc1nnc(C(F)(F)F)n1C,33,.,.,.,.
Cc1ccc(C2c3c(-c4ccccc4)n[nH]c3C(=O)N2c2ccccc2)cc1 (stereo not given),/,.,.,.,.
CC(=O)N1CC2(C1)[C@H](c1ccccc1)[C@H](CO)N2C(=O)c1ccncc1,/,/,.,/,/
O=C(Nc1ccc(F)cc1)N1C[C@@H]2N[C@H](C1)C2c1ccc(-c2ccccc2F)cc1 (stereo not given in full),.,55!,.,.,.
COc1ccc(-c2cc(C(=O)NCc3ccc(Cl)cc3)no2)cc1OC,/,/,.,/,/
O=C(NC1CCCCC1)N1CC(=O)N2[C@@H](CO)[C@@H](c3ccc(-c4cccnc4)cc3)[C@@H]2C1,.,60.9,.,.,.
COc1ccc(CN(C)C[C@@H]2OCCCC[C@H](C)Oc3ccc(NS(=O)(=O)c4ccc(Cl)cc4)cc3C(=O)N([C@H](C)CO)C[C@H]2C)cc1,.,57,.,.,.
COc1ccc(C2=NOC(C(=O)Nc3cccnc3)C2)cc1OC (stereo not given),.,.,75,/,.
Cn1cnc(Sc2ncnc3nc[nH]c23)c1[N+](=O)[O-],.,.,.,41.1,.
Cc1cc(=O)[nH]c2nnc(SCC(=O)N3CC(C)OC(C)C3)n12 (stereo not given),.,.,.,.,.
O=C(CSc1nnc(NC(=O)c2ccccc2C(=O)O)s1)Nc1ccccc1Cl,.,.,.,.,.
O=C(/C=C/c1ccc(Br)cc1)c1ccco1,.,.,.,.,.
NC1=NC[C@H](CC2CCCCC2)N1CCc1cc(C(F)(F)F)cc(C(F)(F)F)c1,.,.,+,.,.
C[C@H](CO)N1C[C@H](C)[C@@H](CN(C)Cc2ccccc2)Oc2ccc(NC(=O)Nc3ccc(C(F)(F)F)cc3)cc2CC1=O,.,54,.,.,.
Cc1ccc(O)c(CP(=O)(c2ccccc2)c2ccccc2)c1,.,.,44,.,.
COc1ccc(NC(=O)N2CCCCN3[C@H](CO)[C@@H](c4ccc(-c5ccccc5F)cc4)[C@H]3C2)cc1,.,52,.,.,.
Nc1nc(NCc2ccccc2Cl)n(-c2ccccc2)n1,.,.,.,.,.
O=[N+]([O-])c1ccc(C(O)CN2CCN(C/C=C/c3ccccc3)CC2)cc1 (stereo not given),.,.,51,.,.
CC(=O)N(C)C[C@H]1Oc2ccc(N)cc2C(=O)N(C)C[C@@H]1C,/,/,.,/,/
O=C(Nc1ncn[nH]1)c1ccc(Cl)cc1Cl,.,.,.,.,.
CCOc1ccc(Nc2oc(-c3cccc(Cl)c3)nc2C#N)cc1,/,/,106,/,/
